Activity calls are given as the source filed them. The rule behind the calls is not given here.
Columns and labels:
[1] = Antiproliferative activity against human A2780 cells measured after 48 hrs by MTT assay; type: functional, cell-based; conditions: A2780, 48 h
[2] = Antiproliferative activity against human MCF7 cells measured after 48 hrs by MTT assay; type: functional, cell-based; conditions: MCF7, 48 h
[3] = Antiproliferative activity against human LoVo cells measured after 48 hrs by MTT assay; type: functional, cell-based
[4] = Antiproliferative activity against human Bel7402 cells measured after 48 hrs by MTT assay; type: functional, cell-based; conditions: Bel-7402, 48 h
[5] = Antiproliferative activity against human HeLa cells measured after 48 hrs by MTT assay; type: functional, cell-based
[6] = Antiproliferative activity against human A549 cells measured after 48 hrs by MTT assay; type: functional, cell-based; conditions: A549, 48 h
[7] = Antiproliferative activity against human PC3 cells measured after 48 hrs by MTT assay; type: functional, cell-based; conditions: PC-3, 48 h
[8] = Inhibition of porcine brain tubulin polymerization measured every 60 secs for 90 mins by fluorescence assay; design: species or system Sus scrofa
Outline: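 Porcine brain tubulin in a fluorescence kit. Reaction mix: 80.0 mM PIPES sesquisodium (pH 6.9), 2.0 mM MgCl2, 0.5 mM EGTA, 1 mM GTP, 10.2% glycerol. Compound added and mix pre-warmed 1 min at 37 °C, then tubulin added to start. Fluorescence (ex 340, em 410 nm) read every 60 s for 90 min. IC50 from area under curve, three independent experiments.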

[9] = Selectivity ratio of IC50 for HUVEC in presence of fetal calf serum and absence of growth factor to IC50 for human A549 cells; type: cell-based; conditions: HUVEC versus A549 cells, read-out: Ratio IC50
Outline: (§1)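 Ratio = IC50 in the normal line (HUVEC quiescent in 0.5% fetal calf serum without growth factor, MCF-10A, BJ or HLF) divided by IC50 in A549.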

[10] = Antiproliferative activity against human BJ cells measured after 48 hrs by MTT assay; type: cell-based
Outline: (§2)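 Cells in log phase plated at 5×10^3 cells/well, grown 24 h at 37 °C, 5% CO2, then exposed to a range of compound concentrations for 48 h. MTT (5 mg/mL stock) added, formazan dissolved in DMSO, absorbance read at 570 nm. IC50 from nonlinear regression, at least three independent experiments. Quiescent HUVECs kept in endothelial medium with 0.5% fetal calf serum, no growth factor.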

A549 [11] = assay: Induction of apoptosis in human A549 cells by Annexin-V-FITC/propidium iodide staining based flow cytometry; type: functional, cell-based
Outline: (§3)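 A549 seeded at 3×10^5 cells/well and treated at 10, 20 or 50 nM for 24 or 48 h, then harvested. Annexin V-FITC in HEPES 10 mM/NaCl 140 mM/CaCl2 2.5 mM (pH 7.4) 15 min at room temperature, then PI 10 min. About 10,000 events by flow cytometry, quadrants scored as early or late apoptotic. Three repeats.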

A549 [12] = assay: Induction of apoptosis in human A549 cells assessed as late and early apoptotic cells at 50 nM measured after 48 hrs by Annexin-V-FITC/propidium iodide staining based flow cytometry (reference value: 0.63 %); type: functional; outline: as §3
A549 [13] = assay: Disruption of cellular microtubule network in human A549 cells assessed as blockade of cell mitosis measured after 12 hrs by Hochest 33342 staining based laser confocal microscopy
[14] = Antiproliferative activity against HLF measured after 48 hrs by MTT assay; conditions: Homo sapiens; outline: as §2
[15] = Cell cycle arrest in human A549 cells assessed as accumulation at G2/M phase at 50 nM measured after 24 hrs by propidium iodide staining based flow cytometry relative to control; type: functional
Outline: (§4)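 A549 seeded at 3×10^5 cells/well and treated 24 or 48 h. Trypsinized, fixed in 70% ethanol at 4 °C overnight, RNase A 37 °C 30 min, then PI 4 °C 30 min. DNA content of 10,000 events read by flow cytometry at 488 nm. Three repeats.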

A549 [16] = assay: Disruption of cellular microtubule network in human A549 cells measured after 12 hrs by Hochest 33342 staining based laser confocal microscopy; type: cell-based
A549 [17] = assay: Induction of apoptosis in human A549 cells assessed as late and early apoptotic cells at 20 nM measured after 48 hrs by Annexin-V-FITC/propidium iodide staining based flow cytometry (reference value: 0.63 %); type: functional; outline: as §3
[18] = Selectivity ratio of IC50 for HLF to IC50 for human A549 cells; type: ADME, cell-based; conditions: HLF versus A549 cells, read-out: Ratio IC50; outline: as §1
A549 [19] = assay: Induction of apoptosis in human A549 cells assessed as late and early apoptotic cells at 10 nM measured after 48 hrs by Annexin-V-FITC/propidium iodide staining based flow cytometry (reference value: 0.63 %); type: functional; outline: as §3
[20] = Selectivity ratio of IC50 for human BJ cells to IC50 for human A549 cells; type: ADME, cell-based; conditions: BJ cells versus A549 cells, read-out: Ratio IC50; outline: as §1
[21] = Antiproliferative activity against HUVEC in presence of fetal calf serum and absence of growth factor measured after 48 hrs by MTT assay; type: cell-based; conditions: Homo sapiens; outline: as §2
[22] = Antiproliferative activity against human MCF10A cells measured after 48 hrs by MTT assay; type: cell-based; conditions: MCF-10A; outline: as §2
A549 [23] = assay: Cytotoxicity against human A549 cells assessed as change in cell morphology at 20 to 200 nM measured after 48 hrs by phase contrast microscopy; type: functional, cell-based
Outline: (§5)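 A549 cells and quiescent HUVECs (0.5% fetal calf serum, no growth factor) treated at 20 and 200 nM for 48 h. Morphology (rounding, shrinkage, blebbing, detachment) inspected by microscopy.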

[24] = Cell cycle arrest in human A549 cells assessed as reduction in G1 phase at 10 to 50 nM measured after 24 to 48 hrs by propidium iodide staining based flow cytometry; type: functional; outline: as §4
[25] = Cytotoxicity against HUVEC assessed as change in cell morphology at 200 nM in presence of fetal calf serum and absence of growth factor measured after 48 hrs by phase contrast microscopy; type: toxicity, cell-based; conditions: human, 0.2 µM; outline: as §5
A549 [26] = assay: Induction of apoptosis in human A549 cells assessed as late and early apoptotic cells at 10 nM measured after 24 hrs by Annexin-V-FITC/propidium iodide staining based flow cytometry (reference value: 0.63 %); type: functional; outline: as §3
A549 [27] = assay: Induction of apoptosis in human A549 cells assessed as late and early apoptotic cells at 50 nM measured after 24 hrs by Annexin-V-FITC/propidium iodide staining based flow cytometry (reference value: 0.63 %); type: functional; outline: as §3
A549 [28] = assay: Induction of apoptosis in human A549 cells assessed as late and early apoptotic cells at 20 nM measured after 24 hrs by Annexin-V-FITC/propidium iodide staining based flow cytometry (reference value: 0.63 %); type: functional; outline: as §3
[29] = Cell cycle arrest in human A549 cells assessed as accumulation at G2/M phase at 10 nM measured after 24 hrs by propidium iodide staining based flow cytometry relative to control; type: functional; outline: as §4
[30] = Cell cycle arrest in human A549 cells assessed as accumulation at G2/M phase at 25 nM measured after 24 hrs by propidium iodide staining based flow cytometry relative to control; type: functional; outline: as §4
[31] = Selectivity ratio of IC50 for human MCF10A cells to IC50 for human A549 cells; type: ADME, cell-based; conditions: MCF10A cells versus A549 cells, read-out: Ratio IC50; outline: as §1
[32] = Cytotoxicity against HUVEC assessed as change in cell morphology at 20 nM in presence of fetal calf serum and absence of growth factor measured after 48 hrs by phase contrast microscopy; type: toxicity, cell-based; conditions: human, 0.02 µM; outline: as §5

## COC(=O)C(=O)c1cn(C)c2ccc3c(c12)CCCC=C3c1cc(OC)c(OC)c(OC)c1
[1]
  IC50: > 10000 nM
[2]
  IC50: > 10000 nM
[3]
  IC50: > 10000 nM
[4]
  IC50: > 10000 nM
[5]
  IC50: > 10000 nM
[6]
  IC50: > 10000 nM
[7]
  IC50: > 10000 nM

## COc1cc(C2=CCCCc3c2ccc2[nH]cc(C=O)c32)cc(OC)c1OC
[1]
  IC50: 1020 nM
[2]
  IC50: 2060 nM
[3]
  IC50: 1130 nM
[4]
  IC50: 1260 nM
[5]
  IC50: 860 nM
[6]
  IC50: 470 nM
[7]
  IC50: 950 nM

## CCn1ccc2c3c(ccc21)C(c1cc(OC)c(OC)c(OC)c1)=CCCC3
[1]
  IC50: 32 nM
[2]
  IC50: 79 nM
[3]
  IC50: 39 nM
[4]
  IC50: 66 nM
[5]
  IC50: 61 nM
[6]
  IC50: 56 nM
[7]
  IC50: 85 nM

## COc1cc(C2=CCCCc3c2ccc2c3c(CO)cn2C)cc(OC)c1OC
[1]
  IC50: 31 nM
[2]
  IC50: 63 nM
[3]
  IC50: 32 nM
[4]
  IC50: 46 nM
[5]
  IC50: 33 nM
[6]
  IC50: 43 nM
[8]
  IC50: 410 nM
[7]
  IC50: 49 nM

## COc1cc(C2=CCCCc3c2ccc2[nH]ccc32)cc(OC)c1OC
[1]
  IC50: 1010 nM
[2]
  IC50: 1560 nM
[3]
  IC50: 520 nM
[4]
  IC50: 620 nM
[5]
  IC50: 790 nM
[6]
  IC50: 451 nM
[7]
  IC50: 980 nM

## CCCn1ccc2c3c(ccc21)C(c1cc(OC)c(OC)c(OC)c1)=CCCC3
[1]
  IC50: 240 nM
[2]
  IC50: 780 nM
[3]
  IC50: 690 nM
[4]
  IC50: 480 nM
[5]
  IC50: 600 nM
[6]
  IC50: 520 nM
[7]
  IC50: 690 nM

## COc1ccc(/C=C\c2cc(OC)c(OC)c(OC)c2)cc1O [COMBRETASTATIN A4]
[2]
  IC50: 29 nM
[3]
  IC50: 17 nM
[4]
  IC50: 13 nM
[5]
  IC50: 12 nM
[6]
  IC50: 10 nM
[8]
  IC50: 1120 nM
[7]
  IC50: 26 nM

## COc1cc(C2CCCCc3c2ccc2c3ccn2C)cc(OC)c1OC (stereo not given)
[9]
  selectivity ratio: 9.68
[10]
  IC50: 1210 nM
[1]
  IC50: 37 nM
A549 [11]
  Activity: Dose-dependent effect
[2]
  IC50: 51 nM
A549 [12]
  Activity: 60.2%
A549 [13]
  Activity: Active
[14]
  IC50: 1670 nM
[3]
  IC50: 49 nM
[4]
  IC50: 39 nM
[15]
  Activity: 72.1%
A549 [16]
  Activity: Active
[5]
  IC50: 56 nM
A549 [17]
  Activity: 58.4%
[18]
  selectivity ratio: 76.1
A549 [19]
  Activity: 41.4%
[20]
  selectivity ratio: 55
[21]
  IC50: 213 nM
[22]
  IC50: 672 nM
A549 [23]
  Activity: Active
[24]
  Activity: Active
[25]
  Activity: Toxic
A549 [26]
  Activity: 22.8%
A549 [27]
  Activity: 59.8%
[6]
  IC50: 22 nM
A549 [28]
  Activity: 39.6%
[29]
  Activity: 41%
[8]
  IC50: 150 nM
[30]
  Activity: 55.1%
[31]
  selectivity ratio: 30.5
[32]
  Activity: Non-Toxic
[7]
  IC50: 47 nM

## COc1cc(C2=CCCCc3c2ccc2c3c(C=O)cn2C)cc(OC)c1OC
[1]
  IC50: 33 nM
[2]
  IC50: 59 nM
[3]
  IC50: 52 nM
[4]
  IC50: 49 nM
[5]
  IC50: 41 nM
[6]
  IC50: 29 nM
[8]
  IC50: 470 nM
[7]
  IC50: 31 nM

## COc1cc(C2=CCc3c2ccc2c3ccn2C)cc(OC)c1OC
[1]
  IC50: 186 nM
[2]
  IC50: 449 nM
[3]
  IC50: 297 nM
[4]
  IC50: 561 nM
[5]
  IC50: 326 nM
[6]
  IC50: 149 nM
[7]
  IC50: 412 nM

## COc1cc(C2=CCCCc3c2ccc2c3CCN2)cc(OC)c1OC
[1]
  IC50: 597 nM
[2]
  IC50: 812 nM
[3]
  IC50: 1120 nM
[4]
  IC50: 797 nM
[5]
  IC50: 701 nM
[6]
  IC50: 312 nM
[7]
  IC50: 741 nM

## COc1cc(C2=CCCCc3c2ccc2c3ccn2C)cc(OC)c1OC
[1]
  IC50: 44 nM
[2]
  IC50: 69 nM
[3]
  IC50: 47 nM
[4]
  IC50: 78 nM
[5]
  IC50: 56 nM
[6]
  IC50: 49 nM
[8]
  IC50: 580 nM
[7]
  IC50: 93 nM

## COc1cc(C2=CCCCc3c2ccc2c3CCN2C)cc(OC)c1OC
[1]
  IC50: 69 nM
[2]
  IC50: 58 nM
[3]
  IC50: 79 nM
[4]
  IC50: 61 nM
[5]
  IC50: 45 nM
[6]
  IC50: 56 nM
[8]
  IC50: 1040 nM
[7]
  IC50: 77 nM

From ChEMBL document CHEMBL3877276, “Design, synthesis, and biological evaluation of cyclic-indole derivatives as anti-tumor agents via the inhibition of tubulin polymerization” (Eur J Med Chem, 2017)
